Results: article PMC12166256 (Clinical Pharmacology and Therapeutics, 2025)

Columns and labels:
[1] = Food effect study: safety and tolerability; format: in vivo, human
Method in brief: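 Healthy males aged 18–55 with BMI 18–30 kg/m² were followed through dosing and a 6–8-day follow-up. Checks: physical examination, clinical laboratory tests, vital signs and 12-lead ECG, with adverse events coded in MedDRA. Events of special interest: ALT ≥2×ULN, QTcF ≥500 ms, Grade ≥2 photosensitivity, symptomatic overdose. Treatment-emergent events were summarised descriptively by organ class, preferred term and dose level for all exposed participants.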

TNF = conditions: read-out: 50% inhibitory concentration [IC50], TNF inhibition; in vitro; cited from earlier work
[2] = Food effect study: plasma pharmacokinetics; format: in vivo, human; conditions: for AUC (0 to infinity), geometric mean / AUC (0 to infinity), mean ± SD / C max, geometric mean / C max, mean ± SD / t 1/2z, geometric mean / t 1/2z, mean ± SD / t lag, median / t max, median: 200 mg single dose

## CN1C(=O)c2cccc(OC(F)F)c2[C@H]2C[C@@H]1c1nc3ccc(-c4cnc(C5(N)CCC5)nc4)cc3n12 [Balinatunfib]
[1]; 200 mg fasted (five of eight)
  participants with at least one TEAE: 62.5%
[1]; 200 mg fasted, N = 8
  Any event TEAE, events: 7
  Any event TEAE, participants: 5 (62.5) n (%)
  Blood and lymphatic system disorders TEAE, events: 1
  Blood and lymphatic system disorders TEAE, participants: 1 (12.5) n (%)
  Blood pressure orthostatic decreased TEAE, events: 1
  Blood pressure orthostatic decreased TEAE, participants: 1 (12.5) n (%)
  Diarrhea TEAE, events: 1
  Diarrhea TEAE, participants: 1 (12.5) n (%)
  Dry skin TEAE, events: 1
  Dry skin TEAE, participants: 1 (12.5) n (%)
  Fatigue TEAE, events: 0
  Fatigue TEAE, participants: 0 n (%)
  Flatulence TEAE, events: 1
  Flatulence TEAE, participants: 1 (12.5) n (%)
  Gastrointestinal disorders TEAE, events: 2
  Gastrointestinal disorders TEAE, participants: 2 (25.0) n (%)
  General disorders and administration site conditions TEAE, events: 0
  General disorders and administration site conditions TEAE, participants: 0 n (%)
  Headache TEAE, events: 1
  Headache TEAE, participants: 1 (12.5) n (%)
  Investigations TEAE, events: 1
  Investigations TEAE, participants: 1 (12.5) n (%)
  Loss of consciousness TEAE, events: 1
  Loss of consciousness TEAE, participants: 1 (12.5) n (%)
  Muscle tightness TEAE, events: 0
  Muscle tightness TEAE, participants: 0 n (%)
  Musculoskeletal and connective tissue disorders TEAE, events: 0
  Musculoskeletal and connective tissue disorders TEAE, participants: 0 n (%)
  Nervous system disorders TEAE, events: 2
  Nervous system disorders TEAE, participants: 2 (25.0) n (%)
  Neutropenia TEAE, events: 1
  Neutropenia TEAE, participants: 1 (12.5) n (%)
  Skin and subcutaneous tissue disorders TEAE, events: 1
  Skin and subcutaneous tissue disorders TEAE, participants: 1 (12.5) n (%)
  Tendonitis TEAE, events: 0
  Tendonitis TEAE, participants: 0 n (%)
[1]; 200 mg fasted, Period 1, normal range 1.46–5.85
  neutrophil count in the participant with Grade 2 neutropenia: 1.42e+09 L⁻¹
[1]; 200 mg fed (four of six)
  participants with at least one TEAE: 66.7%
[1]; 200 mg fed, N = 6
  Any event TEAE, events: 6
  Any event TEAE, participants: 4 (66.7) n (%)
  Blood and lymphatic system disorders TEAE, events: 0
  Blood and lymphatic system disorders TEAE, participants: 0 n (%)
  Blood pressure orthostatic decreased TEAE, events: 1
  Blood pressure orthostatic decreased TEAE, participants: 1 (16.7) n (%)
  Diarrhea TEAE, events: 1
  Diarrhea TEAE, participants: 1 (16.7) n (%)
  Dry skin TEAE, events: 0
  Dry skin TEAE, participants: 0 n (%)
  Fatigue TEAE, events: 1
  Fatigue TEAE, participants: 1 (16.7) n (%)
  Flatulence TEAE, events: 0
  Flatulence TEAE, participants: 0 n (%)
  Gastrointestinal disorders TEAE, events: 1
  Gastrointestinal disorders TEAE, participants: 1 (16.7) n (%)
  General disorders and administration site conditions TEAE, events: 1
  General disorders and administration site conditions TEAE, participants: 1 (16.7) n (%)
  Headache TEAE, events: 1
  Headache TEAE, participants: 1 (16.7) n (%)
  Investigations TEAE, events: 1
  Investigations TEAE, participants: 1 (16.7) n (%)
  Loss of consciousness TEAE, events: 0
  Loss of consciousness TEAE, participants: 0 n (%)
  Muscle tightness TEAE, events: 1
  Muscle tightness TEAE, participants: 1 (16.7) n (%)
  Musculoskeletal and connective tissue disorders TEAE, events: 2
  Musculoskeletal and connective tissue disorders TEAE, participants: 2 (33.3) n (%)
  Nervous system disorders TEAE, events: 1
  Nervous system disorders TEAE, participants: 1 (16.7) n (%)
  Neutropenia TEAE, events: 0
  Neutropenia TEAE, participants: 0 n (%)
  Skin and subcutaneous tissue disorders TEAE, events: 0
  Skin and subcutaneous tissue disorders TEAE, participants: 0 n (%)
  Tendonitis TEAE, events: 1
  Tendonitis TEAE, participants: 1 (16.7) n (%)
[1]; food effect study
  Grade ≥ 3 TEAE, treatment-emergent SAEs, AESIs: No participants
TNF
  IC50: 35 nM
[2]; 200 mg
  AUC higher in the fed state than in the fasted state: 18%
  AUClast higher in the fed state than in the fasted state: 16%
  C max higher in the fed state than in the fasted state: 14%
  delay of maximum plasma concentrations, fed compared to fasted: 1 h
[2]; fasted
  AUC (0 to infinity), geometric mean: (2,010) [26] ng·h/mL
  AUC (0 to infinity), mean ± SD: 2,060 ± 539 ng·h/mL
  C max, geometric mean: (119) [32] ng/mL
  C max, mean ± SD: 123 ± 39.5 ng/mL
  t 1/2z, geometric mean: (21.9) [23] h
  t 1/2z, mean ± SD: 22.5 ± 5.23 h
  t lag, median: 0.00 h
  t max, median: 3.00 h
[2]; fed
  AUC (0 to infinity), geometric mean: (2,340) [33] ng·h/mL
  AUC (0 to infinity), mean ± SD: 2,430 ± 815 ng·h/mL
  C max, geometric mean: (132) [35] ng/mL
  C max, mean ± SD: 138 ± 48.1 ng/mL
  t 1/2z, geometric mean: (27.3) [18] h
  t 1/2z, mean ± SD: 27.6 ± 4.84 h
  t lag, median: 0.00 h
  t max, median: 4.00 h
[2]; 200 mg, fed vs. fasted
  AUC geometric mean ratio, point estimate: 1.18
  AUClast geometric mean ratio, point estimate: 1.16
  C max geometric mean ratio, point estimate: 1.14
[2]; high-fat meal
  effect of food on the PK characteristics: no relevant effects
